The text below walks through data of ChEMBL document CHEMBL1143208, “Structure and property based design of factor Xa inhibitors: biaryl pyrrolidin-2-ones incorporating basic heterocyclic motifs” (Bioorg Med Chem Lett, 2008).

What is called logD is lipophilicity at a set pH, counting ionised and neutral species. For orientation: half-life means how long it takes for the measured level to halve. Read a low half-life as fast loss. One may read the clearance as the rate of elimination divided by the concentration. A high value points to efficient removal. As usually defined, the bioavailability is the share of a dose that reaches the circulation, judged against a reference dose that is usually intravenous. The low end stands for little systemic uptake, the high end for much systemic uptake. A word on the pKa: it is the negative logarithm of the acid dissociation constant. Low readings indicate a stronger acid or weaker base, high ones a weaker acid or stronger base.

Data set [1] can be described thus: Distribution coefficient, log D of the compound. The class given is physicochemical. The settings on record: chromatographic hydrophobicity index (CHI) at pH 7.4. The procedure, abridged:
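Measured hydrophobicity expressed as a chromatographic hydrophobicity index (CHI) logD at pH 7.4.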

Data set [2] can be described thus: Half life in Sprague-Dawley rat. The class given is ADME, organism-based. Particulars: in vivo. The procedure, abridged:
(§1)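 Male Sprague–Dawley rats dosed intravenously and orally, with pharmacokinetic parameters derived from both routes.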

Data set [3] can be described thus: Plasma clearance in Sprague-Dawley rat. In kind it is ADME, organism-based. The procedure, abridged:
as §1

Data set [4] can be described thus: Volume of distribution at steady state in Sprague-Dawley rat. The settings on record: in vivo, read-out: Vdss. In kind it is ADME, organism-based. The procedure, abridged: as §1
The nature of data set [5]: Oral bioavailability in Sprague-Dawley rat. In kind it is ADME, organism-based. The settings on record: in vivo. The procedure, abridged:
as §1

A short description of data set [6]: Dissociation constant, pKa of the compound. In kind it is physicochemical.

In data set [1], `C/C(=C\S(=O)(=O)NC1CCN(c2ccc(-n3ccnc3CN(C)C)cc2F)C1=O)c1ccc(Cl)s1` (configuration not stated) had a logD of 2.44. The molecule also had a half-life in data set [2] of 48 min. In data set [3], this molecule had a clearance of 18 mL/min/kg. Moreover, in data set [4], the Vd amounted to 0.7 L/kg. This molecule showed a bioavailability in data set [5] of 16%. Take `O=C1C(NS(=O)(=O)/C=C/c2ccc(Cl)s2)CCN1c1ccc(-n2ccnc2CN2CCOCC2)cc1F` (configuration not stated): in data set [1], the logD came out at 2.28. In addition, the pKa in data set [6] was found to be 5.75.

The molecule `O=C1C(NS(=O)(=O)/C=C/c2ccc(Cl)s2)CCN1c1ccc(-n2ccnc2CN2CCCC2)cc1F` (configuration not stated) returned a logD in data set [1] of 2.21. Further, the pKa in data set [6] came out at 7.95. In turn, `CN(C)Cc1nccn1-c1ccc(N2CCC(NS(=O)(=O)c3ncc(-c4ccc(Cl)s4)s3)C2=O)c(F)c1` (configuration not stated) yielded a logD in data set [1] of 2.75. On the same count and under the same terms, next, `O=C1C(NS(=O)(=O)/C=C/c2ccc(Cl)s2)CCN1c1ccc(-n2ccnc2CN2CCC(F)C2)cc1F` (configuration not stated): 2.58; `CNCc1nccn1-c1ccc(N2CCC(NS(=O)(=O)/C=C/c3ccc(Cl)s3)C2=O)c(F)c1` (configuration not stated): 1.7. As to `CN(C)Cc1ccn(-c2ccc(N3CCC(NS(=O)(=O)c4cc5ccc(Cl)cc5s4)C3=O)c(F)c2)n1` (configuration not stated), in data set [1], the logD was found to be 2.4.

As for `CN(C)Cc1nccn1-c1ccc(N2CCC(NS(=O)(=O)c3ccc4[nH]cc(Cl)c4c3)C2=O)c(F)c1` (configuration not stated), the logD in data set [1] came out at 1.76. Molecule `CN(C)Cc1nocc1-c1ccc(N2CCC(NS(=O)(=O)/C=C/c3ccc(Cl)s3)C2=O)c(F)c1` (configuration not stated) returned a logD in data set [1] of 3.29. Same read-out and setting: next, `C/C(=C\S(=O)(=O)NC1CCN(c2ccc(-n3cnc(CN(C)C)c3)cc2F)C1=O)c1ccc(Cl)s1` (configuration not stated): 1.64; `CN(C)Cc1nccn1-c1ccc(N2CCC(NS(=O)(=O)c3ccc4cc(Cl)ccc4c3)C2=O)c(F)c1` (configuration not stated): 2.55. `CN(C)Cc1nccn1-c1ccc(N2CCC(NS(=O)(=O)/C=C/c3ccc(Cl)s3)C2=O)c(F)c1` (configuration not stated) displayed a logD in data set [1] of 2.54. This molecule showed a half-life in data set [2] of 60 min. This molecule came in with a clearance in data set [3] of 13 mL/min/kg. Moreover, in data set [4], the Vd was 0.6 L/kg. In addition, the bioavailability in data set [5] was determined as 52%. In addition, in data set [6], the pKa turned out to be 7.26. Turning to `CN(C)Cc1nccn1-c1ccc(N2CCC(NS(=O)(=O)c3ccc4c(Cl)c[nH]c4c3)C2=O)c(F)c1` (configuration not stated), the logD in data set [1] amounted to 1.98. In the case of `CN(C)Cc1cn(-c2ccc(N3CCC(NS(=O)(=O)c4cc5ccc(Cl)cc5s4)C3=O)c(F)c2)cn1` (configuration not stated), the logD in data set [1] came out at 1.82.

For the molecule `CCN(C)Cc1nccn1-c1ccc(N2CCC(NS(=O)(=O)/C=C/c3ccc(Cl)s3)C2=O)c(F)c1` (configuration not stated), in data set [1], the logD worked out at 2.48. On to `CN(C)Cc1nccn1-c1ccc(N2CCC(NS(=O)(=O)c3cc4cc(Cl)ccc4s3)C2=O)c(F)c1` (configuration not stated), for which the logD in data set [1] came out at 2.59. For the molecule `C/C(=C\S(=O)(=O)NC1CCN(c2ccc(-n3cncc3CN(C)C)cc2F)C1=O)c1ccc(Cl)s1` (configuration not stated), the logD in data set [1] came to 2.31. In turn, `CN(C)Cc1nccn1-c1ccc(N2CCC(NS(=O)(=O)c3cc4ccc(Cl)cc4s3)C2=O)c(F)c1` (configuration not stated) displayed a logD in data set [1] of 2.58. In the case of `CN(C)Cc1nccn1-c1ccc(N2CCC(NS(=O)(=O)CCc3ccc(Cl)s3)C2=O)c(F)c1` (configuration not stated), the logD in data set [1] turned out to be 2.32. Besides, the half-life in data set [2] is 48 min. In addition, the clearance in data set [3] worked out at 39 mL/min/kg. Further, in data set [4], the Vd came to 1.1 L/kg. Also, in data set [5], the bioavailability was found to be 10%. `CN(C)Cc1ccnn1-c1ccc(N2CCC(NS(=O)(=O)c3cc4ccc(Cl)cc4s3)C2=O)c(F)c1` (configuration not stated) gave a logD in data set [1] of 3.35. As to `C/C(=C\S(=O)(=O)NC1CCN(c2ccc(-n3ccc(CN(C)C)n3)cc2F)C1=O)c1ccc(Cl)s1` (configuration not stated), the logD in data set [1] was found to be 2.2. Take `CC(C)N(C)Cc1nccn1-c1ccc(N2CCC(NS(=O)(=O)/C=C/c3ccc(Cl)s3)C2=O)c(F)c1` (configuration not stated): in data set [1], the logD turned out to be 2.7.
